≈ marks a conversion by molar mass, not a printed value. Calls of active or inactive are those of the source. The rule behind the calls is not given here.
How the values were obtained:
Staphylococcus aureus [1] = test: Antimicrobial activity against Staphylococcus aureus after 24 hrs by two-fold serial dilution method; format: functional, organism-based
Staphylococcus aureus [2] = test: Antimicrobial activity against methicillin-resistant Staphylococcus aureus after 24 hrs by two-fold serial dilution method; format: functional, organism-based
Enterococcus faecalis [3] = test: Antimicrobial activity against Enterococcus faecalis after 24 hrs by two-fold serial dilution method; format: functional
Staphylococcus aureus [4] = test: Antimicrobial activity against Staphylococcus aureus ATCC 25923 after 24 hrs by two-fold serial dilution method; format: functional, organism-based
Staphylococcus aureus [5] = test: Antimicrobial activity against Staphylococcus aureus ATCC 29213 after 24 hrs by two-fold serial dilution method; format: functional, organism-based
Klebsiella pneumoniae [6] = test: Antimicrobial activity against Klebsiella pneumoniae after 24 hrs by two-fold serial dilution method; format: functional, organism-based
Escherichia coli [7] = test: Antimicrobial activity against Escherichia coli after 24 hrs by two-fold serial dilution method; format: functional, organism-based
Acinetobacter baumannii [8] = test: Antimicrobial activity against Acinetobacter baumannii after 24 hrs by two-fold serial dilution method; format: functional, organism-based
Pseudomonas aeruginosa [9] = test: Antimicrobial activity against Pseudomonas aeruginosa after 24 hrs by two-fold serial dilution method; format: functional, organism-based
Pseudomonas aeruginosa [10] = test: Antimicrobial activity against Pseudomonas aeruginosa ATCC 27853 after 24 hrs by two-fold serial dilution method; format: functional
Escherichia coli [11] = test: Antimicrobial activity against Escherichia coli ATCC 25922 after 24 hrs by two-fold serial dilution method; format: functional, organism-based
Enterococcus faecalis [12] = test: Antimicrobial activity against Enterococcus faecalis assessed as ratio of MIC after and before […] measured at 24 hrs interval for 16 days by two-fold serial dilution method; format: functional
[13] = Solubility of the compound in water; format: physicochemical; settings: buffer
Staphylococcus aureus [14] = test: Antimicrobial activity against Staphylococcus aureus after 24 hrs under pH 4 to 11 by two-fold serial dilution method; format: functional, organism-based
Staphylococcus aureus [15] = test: Antimicrobial activity against methicillin-resistant Staphylococcus aureus after 24 hrs under pH 4 to 11 by two-fold serial dilution method; format: functional, organism-based
Enterococcus faecalis [16] = test: Antimicrobial activity against Enterococcus faecalis after 24 hrs under pH 4 to 11 by two-fold serial dilution method; format: functional, organism-based
Staphylococcus aureus [17] = test: Antimicrobial activity against Staphylococcus aureus ATCC 25923 after 24 hrs under pH 4 to 11 by two-fold serial dilution method; format: functional, organism-based
Staphylococcus aureus [18] = test: Antimicrobial activity against Staphylococcus aureus ATCC 29213 after 24 hrs under pH 4 to 11 by two-fold serial dilution method; format: functional, organism-based
Klebsiella pneumoniae [19] = test: Antimicrobial activity against Klebsiella pneumoniae after 24 hrs under pH 4 to 11 by two-fold serial dilution method; format: functional, organism-based
Escherichia coli [20] = test: Antimicrobial activity against Escherichia coli after 24 hrs under pH 4 to 11 by two-fold serial dilution method; format: functional, organism-based
Acinetobacter baumannii [21] = test: Antimicrobial activity against Acinetobacter baumannii after 24 hrs under pH 4 to 11 by two-fold serial dilution method; format: functional, organism-based
Pseudomonas aeruginosa [22] = test: Antimicrobial activity against Pseudomonas aeruginosa after 24 hrs under pH 4 to 11 by two-fold serial dilution method; format: functional, organism-based
Pseudomonas aeruginosa [23] = test: Antimicrobial activity against Pseudomonas aeruginosa ATCC 27853 after 24 hrs under pH 4 to 11 by two-fold serial dilution method; format: functional, organism-based
Escherichia coli [24] = test: Antimicrobial activity against Escherichia coli ATCC 25922 after 24 hrs under pH 4 to 11 by two-fold serial dilution method; format: functional, organism-based
Candida parapsilosis = test: Antifungal activity against Candida parapsilosis ATCC 22019 after 24 hrs by two-fold serial dilution method; format: functional
Aspergillus fumigatus = test: Antifungal activity against Aspergillus fumigatus after 24 hrs by two-fold serial dilution method; format: functional
Enterococcus faecalis [25] = test: Antimicrobial activity against Enterococcus faecalis after 11 passages measured at 24 hrs interval for 16 days by two-fold serial dilution method; format: functional
Enterococcus faecalis [26] = test: Bactericidal activity against Enterococcus faecalis assessed as log reduction in bacterial colonies at 4 times MIC measured within 1 hr by time-kill assay; format: functional
Method in brief: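 Viable counts of E. faecalis were expressed as log CFU/mL and followed over the first hour of exposure at 4 × MIC. A positive-control drug was run alongside.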

Enterococcus faecalis [27] = test: Induction of membrane disruption in Enterococcus faecalis at 12 times MIC measured every 10 mins for 60 mins by propidium iodide staining based fluorescence assay; format: functional, organism-based
Method in brief: (§1)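 Membrane permeabilization was tracked by propidium iodide, which enters compromised cells and fluoresces on binding DNA. Fluorescence of bacteria with compound plus PI was recorded over 60 min, against two control groups. Strains were E. faecalis and E. coli ATCC 25922.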

Escherichia coli [28] = test: Induction of membrane disruption in Escherichia coli ATCC 25922 at 12 times MIC measured every 10 mins for 60 mins by propidium iodide staining based fluorescence assay; format: functional, organism-based; method in brief: as §1
[29] = Cytotoxicity against mouse RAW264.7 cells assessed as cell viability at 128 ug/ml after 24 hrs by MTT assay relative to control; format: cell-based; settings: read-out: Activity
Method in brief: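 Normal mouse macrophage RAW264.7 cells were exposed to the compound up to 128 μg/mL for 24 h, and viability was read by MTT. Each bar is the mean of three parallels, with error bars of one standard deviation.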

DNA [30] = test: Binding affinity to Enterococcus faecalis DNA assessed as DNA intercalation by UV-vis absorption spectrophotometric method; format: nucleic-acid assay
Method in brief: (§2)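 Genomic DNA was isolated from drug-resistant E. faecalis strains and examined in vitro with the compound by UV–vis absorption and by neutral red fluorescence spectroscopy.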

DNA [31] = test: Binding affinity to Enterococcus faecalis DNA assessed as DNA intercalation by neutral red dye based spectrofluorimetric method; format: nucleic-acid assay; method in brief: as §2

SMILES	Activity (Staphylococcus aureus [1])	Activity (Staphylococcus aureus [2])	Activity (Enterococcus faecalis [3])	Activity (Staphylococcus aureus [4])	Activity (Staphylococcus aureus [5])	Activity (Klebsiella pneumoniae [6])	Activity (Escherichia coli [7])	Activity (Acinetobacter baumannii [8])	Activity (Pseudomonas aeruginosa [9])	Activity (Pseudomonas aeruginosa [10])	Activity (Escherichia coli [11])	other results
OC(Cn1cncn1)Cn1c2ccccc2c2ccccc21 (centres undefined)	Active	Active	Active	Active	Active	Active	Active	Active	Active	Active	Active	–
OC(Cn1cncn1)Cn1c2ccccc2c2cc(I)ccc21 (centres undefined)	Active	Active	Active	Active	Active	Active	Active	Active	Active	Active	Active	–
OC(Cn1cncn1)Cn1c2ccccc2c2cc(Br)ccc21 (centres undefined)	Active	Active	Active	Active	Active	Active	Active	Active	Active	Active	Active	–
CCn1cc(C(=O)O)c(=O)c2cc(F)c(N3CCNCC3)cc21 [NORFLOXACIN]	–	–	Active	–	Active	–	–	–	–	–	Active	Ratio (Enterococcus faecalis [12]): 16
Cc1nccn1CC(O)Cn1c2ccccc2c2ccccc21 (centres undefined)	Active	Active	Active	Active	Active	Active	Active	Active	Active	Active	Active	–
Cc1ncc([N+](=O)[O-])n1CC(O)Cn1c2ccc(Br)cc2c2cc(Br)ccc21 (centres undefined)	–	–	–	–	–	–	–	–	–	–	–	MIC (Pseudomonas aeruginosa [10]; ATCC 27853, 24 h): 32 mg/L (≈ 63 µM)
CC(C)(C)c1ccc2c(c1)c1cc(C(C)(C)C)ccc1n2CC(O)Cn1cncn1 (centres undefined)	Active	Active	Active	Active	Active	Active	Active	Active	Active	Active	Active	–
OC(Cn1cncn1)Cn1c2ccccc2c2ccc(Br)cc21 (centres undefined)	Active	Active	Active	Active	Active	Active	Active	Active	Active	Active	Active	–
Cc1ncc([N+](=O)[O-])n1CC(O)Cn1c2ccccc2c2ccccc21 (centres undefined)	Active	Active	Active	Active	Active	Active	Active	Active	Active	Active	Active	solubility [13]: Soluble; Activity (Staphylococcus aureus [14]): Active; Activity (Staphylococcus aureus [15]): Active; Activity (Enterococcus faecalis [16]): Active; Activity (Staphylococcus aureus [17]): Active; Activity (Staphylococcus aureus [18]): Active; Activity (Klebsiella pneumoniae [19]): Active; Activity (Escherichia coli [20]): Active; Activity (Acinetobacter baumannii [21]): Active; Activity (Pseudomonas aeruginosa [22]): Active; Activity (Pseudomonas aeruginosa [23]): Active; Activity (Escherichia coli [24]): Active
OC(Cn1cncn1)Cn1c2ccc(Br)cc2c2cc(Br)ccc21 (centres undefined)	Active	Active	Active	Active	Active	Active	Active	Active	Active	Active	Active	–
OC(Cn1cncn1)(Cn1cncn1)c1ccc(F)cc1F	–	–	–	–	–	–	–	–	–	–	–	Activity (Candida parapsilosis): Active; Activity (Aspergillus fumigatus): Active
O=[N+]([O-])c1cn(CC(O)Cn2c3ccccc3c3ccccc32)cn1 (centres undefined)	Active	Active	Active	Active	Active	Active	Active	Active	Active	Active	Active	–
OC(Cn1cncn1)Cn1c2ccc(Cl)cc2c2cc(Cl)ccc21 (centres undefined)	Active	Active	–	Active	Active	Active	Active	Active	Active	Active	Active	MIC (Enterococcus faecalis [3]): 2 mg/L (≈ 5.54 µM); MIC (Candida parapsilosis; Lodderomyces parapsilosis, ATCC 22019, 24 h): 4 mg/L (≈ 11.1 µM); MIC (Aspergillus fumigatus): 32 mg/L (≈ 88.6 µM); MIC (Enterococcus faecalis [25]): 2 to 8 mg/L (≈ 5.54 to 22.1 µM); Activity (Enterococcus faecalis [26]): >3 log10CFU/ml; Activity (Enterococcus faecalis [27]): Active; Activity (Escherichia coli [28]): Active; viability at 24 h, 128 ug/ml [29]: > 80%; Activity (DNA [30]): Active; Activity (DNA [31]): Active
OC(Cn1ccnc1-c1ccccc1)Cn1c2ccccc2c2ccccc21 (centres undefined)	inactive	inactive	inactive	inactive	inactive	inactive	inactive	inactive	inactive	inactive	inactive	–

From ChEMBL document CHEMBL4251702, “Potential Antimicrobial Isopropanol-Conjugated Carbazole Azoles as Dual Targeting Inhibitors of Enterococcus faecalis” (ACS Med Chem Lett, 2018)
